{"source": "ChEMBL document CHEMBL4811231", "about": "“Discovery and structural optimization of 3-O-β-chacotriosyl oleanane-type triterpenoids as potent entry inhibitors of SARS-CoV-2 virus infections” (Eur J Med Chem, 2021)", "key": {"[1]": {"test": "Cytotoxicity against human 293T/ACE2 cells measured after 48 hrs by MTT assay", "assay_type": "cell-based", "conditions": "293t/ace2, 48 h; call rule not given here", "in_short": "(§1)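 MTT assay on monolayers of 293T-ACE2 or Vero-E6 cells. Cells were rinsed with PBS and exposed to compound for 48 h, then given 0.5 mg/mL MTT for 4 h at 37 °C. Formazan was dissolved in DMSO and absorbance read at 570 nm.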"}, "[2]": {"test": "Selectivity index, ratio of CC50 for cytotoxicity against human 293T/ACE2 cells to IC50 for SARS-CoV-2 spike glycoprotein S inhibition", "assay_type": "toxicity, cell-based", "conditions": "read-out: Selectivity Index"}, "[3]": {"test": "Binding affinity to SARS-CoV-2 spike glycoprotein S2 measured by Surface plasmon resonance", "parameters": "species or system Severe acute respiratory syndrome-related coronavirus", "in_short": "(§2)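 Compound was immobilised on the chip by photo-crosslinking. Recombinant SARS-CoV-2 S-trimer, S1 or S2 protein was injected at a series of concentrations in PBST (0.1% Tween 20, pH 7.4) at 4 °C. Binding lasted 600 s and dissociation 360 s, at 0.5 µL/s. The chip was regenerated with glycine-HCl pH 2.0.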"}, "[4]": {"test": "Inhibition of SARS-CoV-2 spike glycoprotein S1 binding to human ACE2 receptor in co-transfected human HEK293T cells at 40 uM measured by Co-immunoprecipitation based Western blot assay", "assay_type": "cell-based, Severe acute respiratory syndrome-related coronavirus", "in_short": "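293T cells were co-transfected with ACE2-Flag and SARS-S plasmids, and total protein was extracted after 48 h. Lysates were immunoprecipitated overnight with protein A Sepharose and anti-Flag antibody (mouse IgG as control). Proteins were run on 10% PAGE and blotted with anti-Flag and anti-SARS-CoV-S antibodies plus an HRP secondary.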"}, "[5]": {"test": "Binding affinity to SARS-CoV-2 spike glycoprotein S1 measured by Surface plasmon resonance", "parameters": "species or system Severe acute respiratory syndrome-related coronavirus", "in_short": "as §2"}, "[6]": {"test": "Antiviral activity against SARS-CoV-2 Wuhan-HU-1 preincubated for 1 hr with African green monkey VeroE6 cells assessed as inhibition of viral infection by measuring total RNA after 24 hrs by qPCR analysis", "assay_type": "functional, cell-based, Vero E6", "conditions": "Severe acute respiratory syndrome-related coronavirus, Wuhan-HU-1, Vero C1008"}, "Vero E6 [7]": {"tested_on": "Vero E6", "test": "Antiviral activity against SARS-CoV-2 Wuhan-HU-1 infection on African green monkey Vero E6 cells assessed by viral nucleoprotein expression at 0.55 to 15 uM measured after 48 hrs by DAPI staining based indirect immunoflourescence microscopy relative to control", "assay_type": "functional, cell-based", "conditions": "Severe acute respiratory syndrome-related coronavirus, dose 0.55-15 µM"}, "Vero C1008": {"tested_on": "Vero C1008", "test": "Cytotoxicity against African Green monkey Vero E6 cells measured after 48 hrs by MTT assay", "assay_type": "cell-based", "conditions": "chlorocebus sabaeus, vero c1008, 48 h", "in_short": "as §1"}, "Vero E6 [8]": {"tested_on": "Vero E6", "test": "Inhibition of SARS-CoV-2 spike glycoprotein S2 in human HEK293T cells transfected with pAAV-IRES-GFP-SARS-CoV-2 S assessed as inhibition of membrane fusion to african green monkey Vero E6 cells […] pretreated at 2.5 to 20 uM for 30 mins measured after 24 hrs by cell-cell fusion based fluorescence microscopy", "conditions": "Severe acute respiratory syndrome-related coronavirus, dose 2.5-20 µM", "in_short": "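Effector HEK-293T cells were transfected with pAAV-IRES-GFP-SARS-CoV-2 S, or with empty pAAV-IRES-GFP as vehicle. They were pretreated with compound for 30 min and overlaid on Vero-E6 target cells seeded 6 h earlier (20,000/well). After 24 h, three random fields were imaged by fluorescence microscopy.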"}}}
{"smiles": "C[C@@H]1O[C@@H](O[C@H]2[C@H](O[C@H]3CC[C@]4(C)[C@H]5CC=C6[C@@H]7CC(C)(C)CC[C@]7(C(=O)OCc7ccccc7)CC[C@@]6(C)[C@]5(C)CC[C@H]4C3(C)C)O[C@H](CO)[C@@H](O[C@@H]3O[C@@H](C)[C@H](O)[C@@H](O)[C@H]3O)[C@@H]2O)[C@H](O)[C@H](O)[C@H]1O", "values": [{"measurement": "CC50", "setting": "[1]", "value": 21.6, "unit": "µM"}, {"measurement": "selectivity ratio", "setting": "[2]", "value": 1.29}]}
{"smiles": "COc1cccc(NC(=O)[C@]23CCC(C)(C)C[C@H]2C2=CC[C@@H]4[C@@]5(C)CC[C@H](O[C@@H]6O[C@H](CO)[C@@H](O[C@@H]7O[C@@H](C)[C@H](O)[C@@H](O)[C@H]7O)[C@H](O)[C@H]6O[C@@H]6O[C@@H](C)[C@H](O)[C@@H](O)[C@H]6O)C(C)(C)[C@@H]5CC[C@@]4(C)[C@]2(C)CC3)c1", "values": [{"measurement": "CC50", "setting": "[1]", "value": "> 100", "unit": "µM"}, {"measurement": "selectivity ratio", "setting": "[2]", "value": "> 12"}]}
{"smiles": "C[C@@H]1O[C@@H](O[C@H]2[C@H](O[C@H]3CC[C@]4(C)[C@H]5CC=C6[C@@H]7CC(C)(C)CC[C@]7(C(=O)NCc7cccs7)CC[C@@]6(C)[C@]5(C)CC[C@H]4C3(C)C)O[C@H](CO)[C@@H](O[C@@H]3O[C@@H](C)[C@H](O)[C@@H](O)[C@H]3O)[C@@H]2O)[C@H](O)[C@H](O)[C@H]1O", "values": [{"measurement": "CC50", "setting": "[1]", "value": 34.9, "unit": "µM"}, {"measurement": "selectivity ratio", "setting": "[2]", "value": 5.92}]}
{"smiles": "C[C@@H]1O[C@@H](O[C@H]2[C@H](O[C@H]3CC[C@]4(C)[C@H]5CC=C6[C@@H]7CC(C)(C)CC[C@]7(C(=O)NCc7ccccc7Br)CC[C@@]6(C)[C@]5(C)CC[C@H]4C3(C)C)O[C@H](CO)[C@@H](O[C@@H]3O[C@@H](C)[C@H](O)[C@@H](O)[C@H]3O)[C@@H]2O)[C@H](O)[C@H](O)[C@H]1O", "values": [{"measurement": "CC50", "setting": "[1]", "value": "> 100", "unit": "µM"}, {"measurement": "selectivity ratio", "setting": "[2]", "value": "> 8.51"}]}
{"smiles": "COc1ccc(NC(=O)[C@]23CCC(C)(C)C[C@H]2C2=CC[C@@H]4[C@@]5(C)CC[C@H](O[C@@H]6O[C@H](CO)[C@@H](O[C@@H]7O[C@@H](C)[C@H](O)[C@@H](O)[C@H]7O)[C@H](O)[C@H]6O[C@@H]6O[C@@H](C)[C@H](O)[C@@H](O)[C@H]6O)C(C)(C)[C@@H]5CC[C@@]4(C)[C@]2(C)CC3)cc1", "values": [{"measurement": "CC50", "setting": "[1]", "value": "> 100", "unit": "µM"}, {"measurement": "selectivity ratio", "setting": "[2]", "value": "> 10"}]}
{"smiles": "C[C@@H]1O[C@@H](O[C@H]2[C@H](O[C@H]3CC[C@]4(C)[C@H]5CC=C6[C@@H]7CC(C)(C)CC[C@]7(C(=O)NCc7ccccc7)CC[C@@]6(C)[C@]5(C)CC[C@H]4C3(C)C)O[C@H](CO)[C@@H](O[C@@H]3O[C@@H](C)[C@H](O)[C@@H](O)[C@H]3O)[C@@H]2O)[C@H](O)[C@H](O)[C@H]1O", "values": [{"measurement": "Kd", "setting": "[3]", "value": 2.16, "unit": "µM"}, {"measurement": "CC50", "setting": "[1]", "value": "> 100", "unit": "µM"}, {"measurement": "Kd", "setting": "[4]", "value": "Active"}, {"measurement": "Kd", "setting": "[5]", "value": 3690, "unit": "µM"}, {"measurement": "IC50", "setting": "[6]", "value": 0.97, "unit": "µM"}, {"measurement": "inhibition", "setting": "Vero E6 [7]", "value": "Dose-Dependent Effect"}, {"measurement": "Activity", "setting": "Vero C1008", "value": "Non-Toxic"}, {"measurement": "inhibition", "setting": "Vero E6 [8]", "value": "Dose-Dependent Effect"}, {"measurement": "selectivity ratio", "setting": "[2]", "value": "> 22.9"}]}
{"smiles": "COc1ccccc1CNC(=O)[C@]12CCC(C)(C)C[C@H]1C1=CC[C@@H]3[C@@]4(C)CC[C@H](O[C@@H]5O[C@H](CO)[C@@H](O[C@@H]6O[C@@H](C)[C@H](O)[C@@H](O)[C@H]6O)[C@H](O)[C@H]5O[C@@H]5O[C@@H](C)[C@H](O)[C@@H](O)[C@H]5O)C(C)(C)[C@@H]4CC[C@@]3(C)[C@]1(C)CC2", "values": [{"measurement": "CC50", "setting": "[1]", "value": 33.4, "unit": "µM"}, {"measurement": "selectivity ratio", "setting": "[2]", "value": 2}]}
{"smiles": "C[C@@H]1O[C@@H](O[C@H]2[C@H](O[C@H]3CC[C@]4(C)[C@H]5CC=C6[C@@H]7CC(C)(C)CC[C@]7(C(=O)NCc7ccccc7Cl)CC[C@@]6(C)[C@]5(C)CC[C@H]4C3(C)C)O[C@H](CO)[C@@H](O[C@@H]3O[C@@H](C)[C@H](O)[C@@H](O)[C@H]3O)[C@@H]2O)[C@H](O)[C@H](O)[C@H]1O", "values": [{"measurement": "CC50", "setting": "[1]", "value": "> 100", "unit": "µM"}, {"measurement": "selectivity ratio", "setting": "[2]", "value": "> 15.8"}]}
{"smiles": "C[C@@H]1O[C@@H](O[C@H]2[C@H](O[C@H]3CC[C@]4(C)[C@H]5CC=C6[C@@H]7CC(C)(C)CC[C@]7(C(=O)NCCCc7ccccc7)CC[C@@]6(C)[C@]5(C)CC[C@H]4C3(C)C)O[C@H](CO)[C@@H](O[C@@H]3O[C@@H](C)[C@H](O)[C@@H](O)[C@H]3O)[C@@H]2O)[C@H](O)[C@H](O)[C@H]1O", "values": [{"measurement": "CC50", "setting": "[1]", "value": "> 100", "unit": "µM"}, {"measurement": "selectivity ratio", "setting": "[2]", "value": "> 7.66"}]}
{"smiles": "C[C@@H]1O[C@@H](O[C@H]2[C@H](O[C@H]3CC[C@]4(C)[C@H]5CC=C6[C@@H]7CC(C)(C)CC[C@]7(C(=O)NCc7ccccc7F)CC[C@@]6(C)[C@]5(C)CC[C@H]4C3(C)C)O[C@H](CO)[C@@H](O[C@@H]3O[C@@H](C)[C@H](O)[C@@H](O)[C@H]3O)[C@@H]2O)[C@H](O)[C@H](O)[C@H]1O", "values": [{"measurement": "CC50", "setting": "[1]", "value": "> 100", "unit": "µM"}, {"measurement": "selectivity ratio", "setting": "[2]", "value": "> 17.6"}]}
{"smiles": "COc1ccccc1NC(=O)[C@]12CCC(C)(C)C[C@H]1C1=CC[C@@H]3[C@@]4(C)CC[C@H](O[C@@H]5O[C@H](CO)[C@@H](O[C@@H]6O[C@@H](C)[C@H](O)[C@@H](O)[C@H]6O)[C@H](O)[C@H]5O[C@@H]5O[C@@H](C)[C@H](O)[C@@H](O)[C@H]5O)C(C)(C)[C@@H]4CC[C@@]3(C)[C@]1(C)CC2", "values": [{"measurement": "CC50", "setting": "[1]", "value": 31.2, "unit": "µM"}, {"measurement": "selectivity ratio", "setting": "[2]", "value": 5.64}]}
{"smiles": "C[C@@H]1O[C@@H](O[C@H]2[C@H](O[C@H]3CC[C@]4(C)[C@H]5CC=C6[C@@H]7CC(C)(C)CC[C@]7(C(=O)NCCc7ccccc7)CC[C@@]6(C)[C@]5(C)CC[C@H]4C3(C)C)O[C@H](CO)[C@@H](O[C@@H]3O[C@@H](C)[C@H](O)[C@@H](O)[C@H]3O)[C@@H]2O)[C@H](O)[C@H](O)[C@H]1O", "values": [{"measurement": "CC50", "setting": "[1]", "value": "> 100", "unit": "µM"}, {"measurement": "selectivity ratio", "setting": "[2]", "value": "> 13.6"}]}
{"smiles": "C[C@@H]1O[C@@H](O[C@H]2[C@H](O[C@H]3CC[C@]4(C)[C@H]5CC=C6[C@@H]7CC(C)(C)CC[C@]7(C(=O)N(C)Cc7ccccc7)CC[C@@]6(C)[C@]5(C)CC[C@H]4C3(C)C)O[C@H](CO)[C@@H](O[C@@H]3O[C@@H](C)[C@H](O)[C@@H](O)[C@H]3O)[C@@H]2O)[C@H](O)[C@H](O)[C@H]1O", "values": [{"measurement": "CC50", "setting": "[1]", "value": 37.6, "unit": "µM"}, {"measurement": "selectivity ratio", "setting": "[2]", "value": 4.84}]}
{"smiles": "O=C(/C=C/c1ccc(O)c2oc(-c3ccc(O)c(O)c3)cc12)O[C@H](Cc1ccc(O)c(O)c1)C(=O)O", "values": [{"measurement": "CC50", "setting": "[1]", "value": "> 100", "unit": "µM"}, {"measurement": "selectivity ratio", "setting": "[2]", "value": "> 26"}]}
{"smiles": "C[C@@H]1O[C@@H](O[C@H]2[C@H](O[C@H]3CC[C@]4(C)[C@H]5CC=C6[C@@H]7CC(C)(C)CC[C@]7(C(=O)Nc7ccccc7Cl)CC[C@@]6(C)[C@]5(C)CC[C@H]4C3(C)C)O[C@H](CO)[C@@H](O[C@@H]3O[C@@H](C)[C@H](O)[C@@H](O)[C@H]3O)[C@@H]2O)[C@H](O)[C@H](O)[C@H]1O", "values": [{"measurement": "CC50", "setting": "[1]", "value": 31.7, "unit": "µM"}, {"measurement": "selectivity ratio", "setting": "[2]", "value": 5.06}]}
{"smiles": "C[C@@H]1O[C@@H](O[C@H]2[C@H](O[C@H]3CC[C@]4(C)[C@H]5CC=C6[C@@H]7CC(C)(C)CC[C@]7(C(=O)Nc7ccccc7)CC[C@@]6(C)[C@]5(C)CC[C@H]4C3(C)C)O[C@H](CO)[C@@H](O[C@@H]3O[C@@H](C)[C@H](O)[C@@H](O)[C@H]3O)[C@@H]2O)[C@H](O)[C@H](O)[C@H]1O", "values": [{"measurement": "CC50", "setting": "[1]", "value": 33.5, "unit": "µM"}, {"measurement": "selectivity ratio", "setting": "[2]", "value": 1.85}]}
